# Experimental data: paper PMC10788905 (Journal of Medicinal Chemistry, 2023)
# pIC50: −log10 of the molar value. Where a name gives a salt, the structure may show the parent alone.
# Assays:
# [1] = tested on: human ether-a-go-go-related gene (hERG) potassium channel; conditions: cited from earlier work
# xenograft models = conditions: doses lower than 50 mg/kg (ip daily); cited from earlier work
# breast cancer BT-474 = conditions: after 72 h treatment; cited from earlier work
# [2] = Liver microsomal stability, mouse and human, UDPGA; assay type: in vitro ADME; conditions: for m,h-LM % at 120 min / m,h-LM t1/2: mouse and human liver microsomes; for m,h-LM % at 120 min: UDPGA, compound remaining at 120 min; for half-life at 4.6 μM: mouse and human, liver microsomes with alamethicin, pH 7.5; for m,h-LM t1/2: UDPGA cofactor
# Outline: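 Phase II: compound from a 10 mM DMSO stock (4.6 μM final) was preincubated 15 min at 37 °C with mouse or human liver microsomes plus alamethicin in 0.1 M Tris-HCl pH 7.5, 10% DMSO. UDPGA, D-saccharic acid lactone and MgCl₂ were added and incubated 2 h at 37 °C. Samples at 0–120 min were quenched in cold MeCN with internal standard. No-cofactor matrix controls were run. Mean of ≥2 experiments, duplicates.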
# [3] = tested on: melanoma A375 cells expressing GFP-LC3; assay: GFP-LC3 reporter autophagy assay; assay type: cell-based, human; conditions: 24 h treatment; for GFP-LC3-positive autophagosomes (fluorescent dots per cell): different concentrations
# Outline: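 A375 melanoma cells were stably transfected with EGFP-LC3B and G418-selected; the clone used was validated with 10 μM chloroquine. Cells on glass-bottom plates were exposed to varied compound concentrations for 24 h, fixed in 4% PFA and Hoechst 33342-stained. GFP-LC3 perinuclear dots per cell were counted by fluorescence microscopy, ten fields per dose, four independent replicates.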
# several tumor cell lines = conditions: cited from earlier work
# Tolerability studies = assay type: in vivo, female CD1 mice; conditions: for reduction in body weight: after 8 days
# Outline: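 Female CD1 mice (8–9 weeks, 4-day acclimation), 3 per group, received ip compound in saline; controls got saline ip daily. Regimens: 138 μmol/kg daily or every other day; 69 μmol/kg daily or 3 days on/2 off, over an 8-day period. Behavior, body weight, food and water intake were recorded daily. Weight on the pre-treatment day was set to 100%.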
# A375 xenografts = assay: A375 subcutaneous xenograft model; assay type: in vivo, female NMRI-Foxn1nu mice
# BT-474 cells = assay: Apoptosis in BT-474; assay type: cell-based, human; conditions: BT-474, different concentrations, 24 h
# Outline: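 Poly-caspase activity detected with a live-cell red/green caspase apoptosis detection kit. Cleaved PARP measured by immunoblot in TBS-T with 5% BSA: primary antibody 1:2000, GAPDH loading control 1:100000, HRP-conjugated secondaries 1:10000.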
# [4] = 30 mg/kg ip, 3/5 d schedule, day 15
smiles,measurement,setting,value
"CCN(CC)CCCC(C)Nc1ccnc2cc(Cl)ccc12 (stereo not shown) [CQ, Chloroquine]",concentrations blocking hERG activity,[1],single-digit
same,efficacy in xenograft models,xenograft models,completely ineffective
"CN1CCN(Cc2cc(CNC3(c4ccccc4F)CCCC3)ccc2O)CC1 [Compound 1a, 4-[[[1-(2-fluorophenyl)cyclopentyl]amino]methyl]-2-[(4-methylpiperazin-1-yl)methyl]phenol]",pIC50,breast cancer BT-474,4.52
CN1CCC(Cc2cccc(CNC3(c4ccc(F)cc4)CCCC3)c2)CC1 [Compound 1e],"m,h-LM % at 120 min",[2],> 95%
same,half-life at 4.6 μM,[2],> 120 min
same,GFP-LC3-positive autophagosomes (fluorescent dots per cell),[3],dose-dependent accumulation
same,pIC50,breast cancer BT-474,5.68
same,"in vitro anticancer activity, times higher than CQ",several tumor cell lines,up to 50 times
"COc1cc(F)ccc1C1(NCc2cccc(CC3CCN(C)CC3)c2)CCCC1 [Compound 5, 1-(4-Fluoro-2-methoxy-phenyl)-N-[[3-[(1-methyl-4-piperidyl)methyl]phenyl]methyl]cyclopentanamine Dihydrochloride]","m,h-LM % at 120 min",[2],> 95%
same,half-life at 4.6 μM,[2],> 120 min
"CN1CCC(Cc2cccc(CNC3(c4ccc(F)cc4O)CCCC3)c2)CC1 [Compound 6, 5-Fluoro-2-[1-[[3-[(1-methyl-4-piperidyl)methyl]phenyl]methylamino]cyclopentyl]phenol Dihydrochloride]","m,h-LM % at 120 min",[2],> 95%
same,half-life at 4.6 μM,[2],> 120 min
"CN1CCC(Cc2cccc(CNC3(c4ccc(F)c(F)c4)CCCC3)c2)CC1 [Compound 7, 1-(3,4-Difluorophenyl)-N-[[3-[(1-methyl-4-piperidyl)methyl]phenyl]methyl]cyclopentanamine;dihydrochloride]","m,h-LM % at 120 min",[2],> 95%
same,half-life at 4.6 μM,[2],> 120 min
"COc1cc(C2(NCc3cccc(CC4CCN(C)CC4)c3)CCCC2)ccc1F [Compound 9, 1-(4-Fluoro-3-methoxy-phenyl)-N-[[3-[(1-methyl-4-piperidyl)methyl]phenyl]methyl]cyclopentanamine Dihydrochloride]","m,h-LM % at 120 min",[2],> 95%
same,half-life at 4.6 μM,[2],> 120 min
"CN1CCC(Cc2cccc(CNC3(c4ccc(F)c(O)c4)CCCC3)c2)CC1 [Compound 10, 2-Fluoro-5-[1-[[3-[(1-methyl-4-piperidyl)methyl]phenyl]methylamino]cyclopentyl]phenol Dihydrochloride]","m,h-LM % at 120 min",[2],> 95%
"CN1CCC(Cc2cc(CNC3(c4ccc(F)cc4)CCCC3)ccc2F)CC1 [Compound 11, N-[[4-Fluoro-3-[(1-methyl-4-piperidyl)methyl]phenyl]methyl]-1-(4-fluorophenyl)cyclopentanamine Dihydrochloride]",half-life at 4.6 μM,[2],> 120 min
"CN1CCC(Cc2cc(CNC3(c4ccc(F)cc4)CCCC3)ccc2O)CC1 [Compound 12, 4-[[[1-(4-Fluorophenyl)cyclopentyl]amino]methyl]-2-[(1-methyl-4-piperidyl)methyl]phenol Dihydrochloride]",half-life at 4.6 μM,[2],> 120 min
"CN1CCC(Cc2ccc(F)c(CNC3(c4ccc(F)cc4)CCCC3)c2)CC1 [Compound 14, N-[[2-Fluoro-5-[(1-methyl-4-piperidyl)methyl]phenyl]methyl]-1-(4-fluorophenyl)cyclopentanamine Dihydrochloride]",half-life at 4.6 μM,[2],> 120 min
"CN1CCC(Cc2ccc(O)c(CNC3(c4ccc(F)cc4)CCCC3)c2)CC1 [Compound 15, 2-[[[1-(4-Fluorophenyl)cyclopentyl]amino]methyl]-4-[(1-methyl-4-piperidyl)methyl]phenol Dihydrochloride]",half-life at 4.6 μM,[2],> 120 min
"CN1CCC(Cc2cc(CNC3(c4ccc(F)cc4)CCCC3)c(F)cc2F)CC1 [Compound 16, N-[[2,4-Difluoro-5-[(1-methyl-4-piperidyl)methyl]phenyl]methyl]-1-(4-fluorophenyl)cyclopentanamine Dihydrochloride]",half-life at 4.6 μM,[2],> 120 min
"CN1CC2(CC(Cc3cccc(CNC4(c5ccc(F)cc5)CCCC4)c3)C2)C1 [Compound 21, 1-(4-Fluorophenyl)-N-[[3-[(2-methyl-2-azaspiro[3.3]heptan-6-yl)methyl]phenyl]methyl]cyclopentanamine Dihydrochloride]",half-life at 4.6 μM,[2],> 120 min
"COc1cc(F)ccc1C1(NCc2ccc(F)c(CC3CCN(C)CC3)c2)CCCC1 [Compound 22, 1-(4-Fluoro-2-methoxy-phenyl)-N-[[4-fluoro-3-[(1-methyl-4-piperidyl)methyl]phenyl]methyl]cyclopentanamine Dihydrochloride]",half-life at 4.6 μM,[2],> 120 min
"Fc1ccc(C2(NCc3ccc(F)c(CC4CCNCC4)c3)CCCC2)cc1 [Compound 24, 1-(4-Fluorophenyl)-N-[[4-fluoro-3-(4-piperidylmethyl)phenyl]methyl]cyclopentanamine Dihydrochloride]","m,h-LM t1/2",[2],> 120 min
same,half-life at 4.6 μM,[2],> 120 min
same,increase in fluorescent dots compared with 1e,[3]; all the doses tested,significantly higher increase
same,GFP-LC3-positive autophagosomes (fluorescent dots per cell),[3],dose-dependent accumulation
same,reduction in body weight,Tolerability studies; 69 μmol/kg (31 mg/kg) ip daily,≤ 5%
same,"tolerability (body weight, water and food intake)","Tolerability studies; 69 μmol/kg (31 mg/kg) ip, 3/5 d schedule, 15-day period",well tolerated
same,signs of arched backs and lethargy,Tolerability studies; 138 μmol/kg (62 mg/kg) ip daily,did not observe clear signs of arched backs and lethargy
same,animal body weight,"Tolerability studies; 138 μmol/kg (62 mg/kg) ip daily, after 2 days of treatment",significantly reduced
same,reduction in body weight,Tolerability studies; 138 μmol/kg (62 mg/kg) ip every other day,≤ 5%
same,tumor expression of REV-ERB target genes BMAL1 and PEPCK,"A375 xenografts; 30 mg/kg ip for 2 days, tumors collected after 48 h, versus control",significantly higher expression
same,average tumor volume (excised tumors),A375 xenografts; [4],307.7 mm^3
same,average tumor weight,A375 xenografts; [4],0.365 g
same,effects on body weight,"A375 xenografts; 30 mg/kg ip, 3/5 d schedule, mice bearing A375 xenografts",negligible effects
same,caspase-activity and cleaved PARP protein levels,BT-474 cells,dose-dependent induction
"Fc1ccc(C2(NCc3cc(CC4CCNCC4)ccc3F)CCCC2)cc1 [Compound 25, 1-(4-Fluorophenyl)-N-[[2-fluoro-5-(4-piperidylmethyl)phenyl]methyl]cyclopentanamine Dihydrochloride]","m,h-LM t1/2",[2],> 120 min
"CCN(CCO)CCCC(C)Nc1ccnc2cc(Cl)ccc12 (stereo not shown) [HCQ, hydroxychloroquine]",concentrations blocking hERG activity,[1],single-digit
